# Test results as given in the M2OR odorant receptor database.
# Legend:
# Details in all cases: stereoisomer not certain
# UniProt Q8VGX8 = target: T1, UniProt Q8VGX8
# T1 sequence (whole entry): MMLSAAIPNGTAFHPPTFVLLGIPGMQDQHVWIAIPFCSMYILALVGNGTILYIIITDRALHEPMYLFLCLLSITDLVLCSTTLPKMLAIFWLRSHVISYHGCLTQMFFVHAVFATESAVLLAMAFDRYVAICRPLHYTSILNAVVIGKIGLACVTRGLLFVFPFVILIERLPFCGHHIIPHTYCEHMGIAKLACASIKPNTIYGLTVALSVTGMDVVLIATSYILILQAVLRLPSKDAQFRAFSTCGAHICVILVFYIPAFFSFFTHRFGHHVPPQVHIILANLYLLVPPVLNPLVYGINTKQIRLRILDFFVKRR
# How it was run: (§1)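 Assay methods differ from source to source, frequently being transient luciferase assays in mammalian cell lines. For each receptor–molecule pair, the label responsive (active) applies when the original authors judged the measured signal statistically different from baseline, and non-responsive (inactive) applies otherwise.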
# UniProt Q8VGY6 = target: T2, UniProt Q8VGY6
# T2 sequence (whole entry): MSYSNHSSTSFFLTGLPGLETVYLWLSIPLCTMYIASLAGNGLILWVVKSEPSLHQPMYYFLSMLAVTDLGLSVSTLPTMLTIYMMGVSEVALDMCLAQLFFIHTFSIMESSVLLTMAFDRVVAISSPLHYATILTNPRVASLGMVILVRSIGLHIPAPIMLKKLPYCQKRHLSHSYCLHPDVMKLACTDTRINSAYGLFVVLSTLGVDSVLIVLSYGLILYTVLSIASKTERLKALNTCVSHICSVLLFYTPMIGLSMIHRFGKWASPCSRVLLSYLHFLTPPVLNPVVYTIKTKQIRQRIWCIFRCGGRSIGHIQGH
# How it was run: as §1
# UniProt Q8VGZ2 = target: T3, UniProt Q8VGZ2
# T3 sequence (whole entry): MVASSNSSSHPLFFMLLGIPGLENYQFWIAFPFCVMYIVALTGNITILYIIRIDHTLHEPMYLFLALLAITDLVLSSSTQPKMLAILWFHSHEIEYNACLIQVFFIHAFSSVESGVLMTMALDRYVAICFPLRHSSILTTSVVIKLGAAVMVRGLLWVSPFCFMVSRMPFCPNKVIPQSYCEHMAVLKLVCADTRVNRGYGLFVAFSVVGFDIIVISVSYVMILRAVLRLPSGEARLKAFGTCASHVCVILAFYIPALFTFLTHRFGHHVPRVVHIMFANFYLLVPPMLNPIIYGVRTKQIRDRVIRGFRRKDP
# How it was run: as §1
# UniProt Q8VGZ7 = target: T4, UniProt Q8VGZ7
# T4 sequence (whole entry): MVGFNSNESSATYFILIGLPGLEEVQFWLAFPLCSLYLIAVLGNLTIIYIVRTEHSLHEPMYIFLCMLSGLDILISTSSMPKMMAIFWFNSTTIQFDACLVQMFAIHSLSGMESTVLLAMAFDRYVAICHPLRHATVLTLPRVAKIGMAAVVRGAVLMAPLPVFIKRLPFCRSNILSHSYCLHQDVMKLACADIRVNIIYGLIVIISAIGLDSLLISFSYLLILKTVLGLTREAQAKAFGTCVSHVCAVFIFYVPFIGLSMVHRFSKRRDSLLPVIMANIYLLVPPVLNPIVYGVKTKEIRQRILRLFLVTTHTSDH
# How it was run: as §1
# UniProt Q8VH10 = target: T5, UniProt Q8VH10
# T5 sequence (whole entry): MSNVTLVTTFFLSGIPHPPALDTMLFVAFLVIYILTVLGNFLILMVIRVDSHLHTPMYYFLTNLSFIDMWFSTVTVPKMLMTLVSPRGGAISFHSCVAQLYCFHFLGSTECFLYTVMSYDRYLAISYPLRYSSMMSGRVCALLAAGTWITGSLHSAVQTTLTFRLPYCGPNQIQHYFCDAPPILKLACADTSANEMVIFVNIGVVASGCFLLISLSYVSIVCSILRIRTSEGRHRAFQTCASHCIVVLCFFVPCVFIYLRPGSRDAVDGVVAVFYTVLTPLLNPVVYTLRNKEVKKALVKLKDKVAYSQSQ
# How it was run: as §1
# UniProt Q8VH16 = target: T6, UniProt Q8VH16
# T6 sequence (whole entry): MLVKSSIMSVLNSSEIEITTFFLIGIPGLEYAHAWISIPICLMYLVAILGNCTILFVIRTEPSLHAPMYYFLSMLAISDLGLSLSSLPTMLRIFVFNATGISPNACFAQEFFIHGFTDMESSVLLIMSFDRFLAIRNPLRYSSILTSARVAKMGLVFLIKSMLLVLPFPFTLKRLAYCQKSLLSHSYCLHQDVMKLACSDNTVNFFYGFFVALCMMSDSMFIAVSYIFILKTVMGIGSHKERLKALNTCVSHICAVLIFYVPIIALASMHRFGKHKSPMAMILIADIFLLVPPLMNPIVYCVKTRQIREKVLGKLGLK
# How it was run: as §1
# UniProt Q8VH20 = target: T7, UniProt Q8VH20
# T7 sequence (whole entry): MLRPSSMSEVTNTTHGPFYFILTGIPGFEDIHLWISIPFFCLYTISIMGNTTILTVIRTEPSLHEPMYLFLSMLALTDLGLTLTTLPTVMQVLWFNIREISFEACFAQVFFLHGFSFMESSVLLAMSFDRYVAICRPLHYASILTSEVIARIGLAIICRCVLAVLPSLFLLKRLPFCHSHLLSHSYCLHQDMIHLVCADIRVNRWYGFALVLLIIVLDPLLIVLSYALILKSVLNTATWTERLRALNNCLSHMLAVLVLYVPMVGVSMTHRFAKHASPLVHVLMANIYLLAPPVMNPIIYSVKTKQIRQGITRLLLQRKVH
# How it was run: as §1
# UniProt Q8VH21 = target: T8, UniProt Q8VH21
# T8 sequence (whole entry): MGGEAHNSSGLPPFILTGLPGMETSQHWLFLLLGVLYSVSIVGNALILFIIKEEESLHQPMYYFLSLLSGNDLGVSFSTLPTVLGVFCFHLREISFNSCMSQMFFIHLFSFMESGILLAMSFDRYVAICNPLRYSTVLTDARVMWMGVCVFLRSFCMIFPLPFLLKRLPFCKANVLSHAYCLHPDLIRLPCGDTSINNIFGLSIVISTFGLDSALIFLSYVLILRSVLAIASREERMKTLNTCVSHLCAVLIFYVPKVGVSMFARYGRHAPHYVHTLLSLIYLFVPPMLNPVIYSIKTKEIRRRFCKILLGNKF
# How it was run: as §1
# UniProt Q8VH18 = target: T9, UniProt Q8VH18
# T9 sequence (whole entry): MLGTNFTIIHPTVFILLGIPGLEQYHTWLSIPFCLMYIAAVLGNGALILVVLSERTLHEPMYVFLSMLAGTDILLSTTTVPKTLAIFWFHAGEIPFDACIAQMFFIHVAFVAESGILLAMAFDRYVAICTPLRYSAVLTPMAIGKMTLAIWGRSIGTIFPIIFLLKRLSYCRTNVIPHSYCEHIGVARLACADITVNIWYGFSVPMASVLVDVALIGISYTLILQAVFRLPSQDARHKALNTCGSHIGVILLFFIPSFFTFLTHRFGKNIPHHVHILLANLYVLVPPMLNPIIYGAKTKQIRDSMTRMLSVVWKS
# How it was run: as §1
# UniProt Q920P1 = target: T10, UniProt Q920P1
# T10 sequence (whole entry): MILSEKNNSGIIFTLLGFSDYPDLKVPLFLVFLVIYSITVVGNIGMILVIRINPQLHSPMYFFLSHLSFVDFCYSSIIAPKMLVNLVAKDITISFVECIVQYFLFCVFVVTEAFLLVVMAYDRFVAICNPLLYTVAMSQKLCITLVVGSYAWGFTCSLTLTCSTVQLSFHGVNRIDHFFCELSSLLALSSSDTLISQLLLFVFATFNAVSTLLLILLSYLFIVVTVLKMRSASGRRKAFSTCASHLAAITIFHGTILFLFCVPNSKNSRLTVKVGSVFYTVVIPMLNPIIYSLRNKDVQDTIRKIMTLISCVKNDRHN
# How it was run: as §1
Compound,odorant receptor agonist call (UniProt Q8VGX8),odorant receptor agonist call (UniProt Q8VGY6),odorant receptor agonist call (UniProt Q8VGZ2),odorant receptor agonist call (UniProt Q8VGZ7),odorant receptor agonist call (UniProt Q8VH10),odorant receptor agonist call (UniProt Q8VH16),odorant receptor agonist call (UniProt Q8VH20),odorant receptor agonist call (UniProt Q8VH21),odorant receptor agonist call (UniProt Q8VH18),odorant receptor agonist call (UniProt Q920P1)
CC(=O)OCc1ccccc1,inactive,inactive,inactive,inactive,active,inactive,inactive,inactive,,
CCCCCCCCC(=O)O,active,inactive,active,active,inactive,inactive,active,inactive,active,
CC12CCC(CC1=O)C2(C)C (configuration not stated),inactive,inactive,inactive,inactive,inactive,inactive,inactive,inactive,,
CC(=O)Oc1ccccc1,inactive,inactive,inactive,inactive,active,inactive,inactive,inactive,,
CCCCCC=O,inactive,inactive,inactive,inactive,inactive,inactive,inactive,inactive,,
CCCCCCC(C)=O,inactive,inactive,inactive,inactive,inactive,inactive,inactive,inactive,,
CC(=O)OCC=C(C)C,inactive,inactive,inactive,inactive,inactive,inactive,inactive,inactive,,
C=C(C)C1CCC(C)C(=O)C1 (configuration not stated),inactive,inactive,inactive,inactive,inactive,inactive,inactive,inactive,,
CCCCCCCCCO,inactive,inactive,inactive,inactive,inactive,inactive,inactive,inactive,active,
CCCCCCCCS,inactive,inactive,inactive,inactive,inactive,inactive,inactive,inactive,,
CCC(=O)C(=O)CC,inactive,inactive,inactive,inactive,inactive,inactive,inactive,inactive,,
CC(C)=CCCC(C)CCO (configuration not stated),inactive,inactive,inactive,inactive,inactive,inactive,inactive,inactive,,
O=C([O-])CCCCCCC(=O)[O-].[H+].[H+],inactive,,inactive,inactive,,inactive,inactive,inactive,inactive,
c1ccccc1,inactive,inactive,inactive,inactive,inactive,inactive,inactive,inactive,,inactive
O=C([O-])CCCCC(=O)[O-].[H+].[H+],inactive,,,,,,,,inactive,
CCC(C)c1nccnc1OC (configuration not stated),,,inactive,inactive,,inactive,inactive,inactive,,
Cc1ccc(C(C)C)cc1,,,inactive,inactive,,inactive,inactive,inactive,,
CCCCCC(=Cc1ccccc1)C(OC)OC,,,inactive,inactive,,inactive,inactive,inactive,,
CC1CC=CCCCCCCCCCC(=O)C1 (configuration not stated),,,inactive,inactive,,inactive,inactive,inactive,,
O=c1ccc2ccccc2o1,inactive,inactive,inactive,inactive,inactive,,inactive,,,
Cc1ccc(OC(=O)C(C)C)cc1,,,inactive,inactive,,inactive,inactive,inactive,,
CCC(C(=O)O)c1ccccc1 (configuration not stated),inactive,inactive,inactive,inactive,inactive,,inactive,,,
O=C(O)CCCBr,inactive,,,,,,,,inactive,
C=CC(=C)CCC=C(C)C,,,inactive,inactive,,inactive,inactive,inactive,,
CCN(CC)CC,,,inactive,inactive,,inactive,inactive,inactive,,
CCCCCCCC(=O)[O-].[H+],active,inactive,active,inactive,inactive,,active,,active,
CCCC=O,,,inactive,inactive,,inactive,inactive,inactive,,
